# A selection: hits, their analogues and other compounds. The true share with any hit is near 3.9%.
# M1 antag = blocks human M1 muscarinic receptor | P11229 | CHO-K1 hM1, Fluo-8 calcium fluorescence, ACh EC80 antagonist | inhibition, % at 3 µM | 360,000 compounds, 1.3% hits | AID 588852;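 active means percent inhibition above its own plate's cutoff, namely the mean of that plate's compound wells plus 3 SD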;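 further: peak over basal fluorescence ratio during 140 s after agonist addition; 0% = ACh EC80 plus DMSO and 100% = DMSO alone without agonist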
# Target sequence (P11229 whole entry, looked up): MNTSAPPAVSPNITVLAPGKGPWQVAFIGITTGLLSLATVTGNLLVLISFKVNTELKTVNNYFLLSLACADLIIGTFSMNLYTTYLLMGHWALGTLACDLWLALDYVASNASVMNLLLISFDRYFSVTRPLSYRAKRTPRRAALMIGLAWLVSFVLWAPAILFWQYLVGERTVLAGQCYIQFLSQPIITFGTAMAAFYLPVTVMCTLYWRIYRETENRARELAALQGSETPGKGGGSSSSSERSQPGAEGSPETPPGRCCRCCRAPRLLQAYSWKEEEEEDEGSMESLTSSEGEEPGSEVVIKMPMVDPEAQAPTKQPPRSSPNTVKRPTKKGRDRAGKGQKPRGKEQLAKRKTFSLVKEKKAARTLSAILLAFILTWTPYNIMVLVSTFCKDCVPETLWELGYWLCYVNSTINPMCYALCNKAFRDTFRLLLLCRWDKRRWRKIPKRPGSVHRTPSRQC
# TAAR1 antag = antagonists of human TAAR1 | 360,000 compounds, 1.5% hits | Q96RJ0 | CHO RD-HGA16 TAAR1, Fluo-8 calcium fluorescence, antagonist | AID 624466 | inhibition, % at 3 µM;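 active means inhibition above a per-plate cutoff, the mean inhibition of test compounds on that plate plus 3 SD, cut at about 49% in these data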;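 further: 0% = DMSO plus EC80 beta-PEA response and 100% = DMSO alone without agonist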
#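 test system = CHO RD-HGA16 cells bearing hTAAR1 | replication = singlicate | controls = DMSO-only wells and EC80 β-PEA-stimulated wells | reagent = EC80 β-phenethylamine stimulus | read-out basis = percent inhibition of PEA-evoked calcium signal, max/basal emission ratio | schedule = seeding 17-24 h prior, 75-min 37 °C, 30-min RT dye loading | signal = kinetic Fluo-8 calcium fluorescence measurement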
# m5-HT2A agonist = agonists of mouse serotonin 5-HT2A receptor (HTR2A). 360,000 compounds, 0.66% hits. activation, % at 7.6 µM. AID 624169. CHO-K1 mHTR2A beta-arrestin complementation, luminescence; percent of 30 µM serotonin response;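 active means activation above a run cutoff, the mean activation of all tested compounds plus 3 SD, cut at about 14% in these data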;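 further: 0% = plate median of compound wells and 100% = 30 µM serotonin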
# TAAR1 ag = human TAAR1 agonism; activation, % at 3 µM; 360,000 compounds, 0.99% hits; Q96RJ0; CHO RD-HGA16 TAAR1, Fluo-8 calcium fluorescence; vehicle wells 0%, saturating PEA agonist 100%;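 active means activation above the mean activation of all test compounds in the run plus 3 SD, cut at about 38% in these data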
#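 test system = CHO RD-HGA16 cells carrying human TAAR1 plus Gα16 | schedule = 17-24 h seeding, 75 min 37 °C dye, 30 min RT | compound dosing = 3 µM single concentration | control set = DMSO and PEA EC100 | replicates = n 1 | signal = Fluo-8 fluorescence, 5 s baseline then 140 s kinetic read | measure = percent activation vs PEA EC100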
# M1 PAM = human CHRM1 positive allosteric modulation | CHO-K1 hM1, Fluo-8 calcium fluorescence, ACh EC20; 0% = ACh EC20, 100% = maximal ACh | activation, % at 3 µM | 360,000 compounds, 0.088% hits | P11229; in the data active means activation above about 19%, passing the limit was not always enough
# M1 ag = agonists of human M1 muscarinic receptor. activation, % at 3 µM. P11229. CHO-K1 hM1, Fluo-8 calcium fluorescence, agonist mode; 0% DMSO, 100% acetylcholine EC100. 360,000 compounds, 0.33% hits;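 active means activation above the run's mean compound activation plus 3 SD, cut at about 16% in these data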;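 further: peak over basal fluorescence ratio within a 140 s kinetic read after compound addition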
# TAAR1 ag confirm = confirmation of human TAAR1 agonists. CHO RD-HGA16 TAAR1, Fluo-8 calcium fluorescence; scaled: DMSO 0%, maximal phenethylamine 100%. activation, % at 3 µM. shares compounds with TAAR1 ag. 2,400 compounds, 82% hits;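 active means activation above a cutoff set at the run's mean compound activation plus 3 SD, cut at about 39% in these data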
# Ga16 ag counter = counter-screen for TAAR1 agonists: nonselective agonists in parental cells | shares compounds with TAAR1 ag | CHO-Ga16 parental, Fluo-8 calcium fluorescence; normalized to maximal ATP response, DMSO zero | activation, % at 3 µM | 2,400 compounds, 50% hits | AID 651787;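 active means activation above the run cutoff, the mean activation over all tested wells plus 3 SD, cut at about 12% in these data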;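 further: 0% = DMSO wells and 100% = maximal ATP response on the peak over basal ratio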
# TAAR1 desensitize = human TAAR1 agonist that also desensitizes the receptor | shares compounds with TAAR1 ag | CHO RD-HGA16 hTAAR1, Fluo-8 calcium, beta-PEA response inhibition | inhibition, % at 3 µM | 2,400 compounds, 46% hits;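 active means inhibition above the run cutoff, the mean inhibition of all test compounds plus 3 SD, cut at about 49% in these data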;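 further: beta-PEA stimulus applied at its EC80; loss of beta-PEA calcium signal after compound pretreatment read as receptor desensitization; 0% = DMSO with beta-PEA at EC80 and 100% = DMSO alone without agonist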
# Ga16 antag count = nonselective Ga16 antagonist in TAAR1 agonist counter-screen; shares compounds with TAAR1 ag; CHO-Ga16 ATP-induced calcium, Fluo-8 fluorescence; inhibition, % at 3 µM; 2,400 compounds, 39% hits;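 active means inhibition above the plate's mean compound inhibition plus 3 SD, computed per plate, cut at about 22% in these data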;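 further: 0% = EC80 ATP with DMSO and 100% = DMSO wells without ATP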
# * = called active by the depositor; . = no result shown.
SMILES,M1 antag,TAAR1 antag,m5-HT2A agonist,TAAR1 ag,M1 PAM,M1 ag,TAAR1 ag confirm,Ga16 ag counter,TAAR1 desensitize,Ga16 antag count
Cc1cc(/C=C2/NC(=O)NC2=O)c(C)n1-c1sc2c(c1C#N)CCCC2,-0.4,-14.2,9.7,63.0*,0.2,-3.7,45.7*,19.0*,-5.3,-1.6
CCN=C1NC(CCc2ccccc2)C(C(=O)OC)=C(C)N1Cc1ccccc1C(F)(F)F (configuration not stated),.,-11.2,.,10.5,.,.,.,.,.,.
N#Cc1c([N+](=O)[O-])cc([N+](=O)[O-])cc1S(=O)(=O)Cc1ccccc1,5.9,45.2,-5.5,48.0*,7.1,-0.8,9.3,8.9,42.5,44.9*
COCCN1C(=O)N[C@@H](c2cccc(F)c2)C(C(=O)OC)=C1C,1.5,2.2,-1.4,4.0,7.3,-3.5,.,.,.,.
Cc1c(CNCC(C)c2ccccc2)c(C(=O)O)c(C)n1Cc1ccccc1 (configuration not stated),-3.3,5.9,6.2,89.6*,3.6,-4.9,78.4*,1.7,18.1,-2.5
O=C(CCCN1C(=O)NC2(CCCC2)C1=O)NCc1ccccc1,-1.6,-4.9,4.3,-2.4,4.4,-2.5,.,.,.,.
Cc1c(C(=O)NCCc2ccccc2)oc2ccc(S(=O)(=O)N3CCC4(CC3)OCCO4)cc12,14.3,77.3*,0.5,93.0*,-3.0,1.4,91.7*,11.7*,89.0*,36.2*
CC(C)(C)c1cccc(N/C(=C\C(=O)c2ccccc2)c2ccccc2)c1,.,-18.5,.,-0.3,.,.,.,.,.,.
COc1ccccc1CNC(=O)COC(=O)c1n[nH]c2ccccc12,12.7,19.7,4.9,5.2,-5.0,0.4,.,.,.,.
O=C(Nc1ccccc1F)c1nc[nH]c1C(=O)NCc1ccccc1,0.0,4.0,-2.2,4.4,-5.7,-5.2,.,.,.,.
COc1cccc(CN(C)C(=O)c2cccc(S(=O)(=O)NCc3ccccc3)c2)c1OC,-12.9,30.9,0.4,11.1,6.5,1.3,.,.,.,.
CC1CCc2sc(C(=O)OCC(=O)NCc3ccccc3)cc2C1 (configuration not stated),-1.1,38.7,-4.8,43.2*,3.8,-9.1,-1.0,0.5,0.5,7.8
CC1(C(=O)NC(=S)NNC(=O)c2ccncc2)CCCCC1,2.0,23.8,-2.7,92.5*,-9.0,39.2*,69.9*,52.4*,21.9,23.0*
CCOc1ccc(/C=N/NC(=O)c2nnn(-c3nonc3N)c2-c2ccc(OCC)cc2)cc1,-7.7,-14.9,3.4,66.3*,16.3,7.3,57.4*,26.0*,9.3,13.8
CC/C(=N\NC(=O)C1CCCC1)c1cccc(Br)c1,-1.8,-18.9,-3.0,-0.7,0.6,-4.2,.,.,.,.
N#Cc1ccc(CN2CCN(C(=O)c3ccc(S(=O)(=O)N4CCCCCC4)cc3)CC2)cc1,-0.5,13.9,10.1,10.4,-1.7,1.6,.,.,.,.
CN1/C(=C\C=C2/SC(=S)N(CC(=O)O)C2=O)C(C)(C)c2ccccc21,37.0*,83.8*,-1.1,234.7*,-16.8,130.5*,114.0*,121.4*,66.3*,61.2*
COCCn1nnnc1CN(CCc1ccccc1)Cc1cc2cc(OC)ccc2[nH]c1=O,-9.8,38.9,-3.7,82.6*,3.7,-7.4,79.4*,8.5,47.8,12.7
Cc1cc(C)nc(CCNC(=O)CC2C(=O)NCCN2Cc2ccccc2)n1 (configuration not stated),-11.1,-9.7,3.6,1.7,13.1,-4.2,.,.,.,.
O=C(CCSc1nnc(-c2ccncc2)o1)Nc1ccc(Cl)cc1,-0.8,-15.1,-3.8,40.1*,4.2,-1.3,40.0*,4.0,8.3,14.7
CSc1ccc(Cn2nnc(C(=O)NCc3ccccc3)c2N)cc1,14.2,75.1*,-6.1,98.3*,-2.5,33.7*,104.8*,48.2*,59.5*,41.1*
CC1CN(c2nnc(NC(=O)c3ccccc3)s2)CC(C)O1 (configuration not stated),-9.9,13.0,1.5,4.4,8.4,-1.8,.,.,.,.
COc1cc(-c2n[nH]c(=S)n2/N=C/c2cccn2C)cc(OC)c1OC,38.6*,71.2*,4.8,138.4*,-25.6,64.1*,139.0*,112.8*,97.0*,78.7*
CCOC(=O)c1c(NC(=O)COC(=O)c2ccccn2)sc(C)c1C,-6.5,8.7,0.0,0.3,8.3,-2.9,.,.,.,.
O=C(OCCN1C(=O)c2cccc3c(N4CCOCC4)ccc(c23)C1=O)c1ccc(Cl)cc1Cl,8.8,37.7,-2.5,26.6,-2.8,1.7,.,.,.,.
SMILES,M1 antag,TAAR1 antag,m5-HT2A agonist,TAAR1 ag,M1 PAM,M1 ag,TAAR1 ag confirm,Ga16 ag counter,TAAR1 desensitize,Ga16 antag count
CC1C/C(=C/c2cccn2C)C(=O)/C(=C/c2cccn2C)C1 (configuration not stated),1.8,75.5*,-2.3,66.6*,2.2,3.3,39.6*,45.4*,50.5*,64.7*
O=c1[nH]nc(Br)c(=O)n1C(c1ccccc1)c1ccccc1,7.8,16.1,4.7,71.3*,-13.2,18.7*,46.9*,25.5*,17.7,9.8
O=C(Nc1ccc2oc(-c3ccccc3)nc2c1)c1cccnc1,-1.2,4.6,-1.8,11.5,-2.0,-0.8,.,.,.,.
Cc1ccc(C(c2sc3nc(C)nn3c2O)N2CCN(CCO)CC2)cc1 (configuration not stated),-8.2,-22.6,-9.1,0.2,6.2,-4.2,.,.,.,.
COc1ccc2noc3c2c1C(=O)c1ccccc1-3,21.7,66.9*,-0.3,149.5*,-26.5,71.6*,74.5*,63.3*,75.3*,60.7*
CC(C)CC(C(=O)N1CCc2ccccc2C1)N1C(=O)c2ccccc2C1=O (configuration not stated),-2.0,37.0,0.6,75.5*,6.7,-5.0,76.9*,3.0,65.0*,15.5
Cc1cn2c(=O)c(C(=O)N3CCN(c4ccccc4)CC3)cnc2s1,-15.2,-14.7,8.8,4.8,8.5,-1.2,.,.,.,.
O=C(CCN1CCc2ccccc2C(c2ccccc2)C1)c1ccc2c(c1)OCCO2 (configuration not stated),0.7,52.5*,-8.1,73.2*,-1.9,-4.8,74.6*,0.9,76.5*,12.0

# Screening data (PubChem)
